Source: PubChem BioAssay AID504382 (The Scripps Research Institute Molecular Screening Center, 2011)
Out of some 2,500 compounds screened, about 460 (18%) were called active. These entries were drawn from the full list. Unmarked numbers belong to inactive results.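 Rule for the calls: active = mean activation above a cutoff of low control average plus 3 SD from the earlier screen (cut at about 12% in these data); inactive = the rest.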

Assay: compound fluorescence interference without thin filaments, confirmation, artefact control for cardiac RTF calcium sensitizer project, biochemical (AID 504382)
Details: IANBD fluorescence interference counterscreen, buffer, EC20 Ca2+; at 7.2 µM; active compounds read high; scaled: EC20 calcium 0, EC100 calcium 100
Method in brief: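 Also added: EC20 calcium, 0.472 mM; dosing: single nominal 7.2 µM compound dose, 0.7% DMSO final; timing: 15 min, 25 °C; detection: fluorescence intensity, excitation 480 nm, emission 540 nm; replicates: each compound tested in triplicate wells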
For `O=[N+]([O-])c1cc(-c2nc(-c3ccncc3)no2)ccc1Cl`, the fluorescence artifact activation was -0.06%. In the case of `CCOC(=O)c1c(C#N)c(SCC(=O)Nc2ccc(OC)cc2)nc2c1CN(CC)CC2`, the fluorescence artifact activation is reported as 25.1% (active). With `CCCCCCCC(=O)Nc1ccc(S(=O)(=O)Nc2nccs2)cc1` the fluorescence artifact activation was 12.5% (active). With `O=C(OCCN1C(=O)c2cccc3c(N4CCOCC4)ccc(c23)C1=O)c1ccccc1Cl` the fluorescence artifact activation was 0.47%. Work on `Cc1ccc(NC(=O)CN(C)C(=O)COC(=O)COc2ccc(C#N)cc2)cc1` yielded a fluorescence artifact activation of 0.42%. With `O=C(COC(=O)c1ccc(S(=O)(=O)N2CCCC2)cc1)NCc1ccco1` the fluorescence artifact activation was 0.32%. In the case of `CN(C)c1ccc(/C=C(/C#N)C(=O)NCc2ccccc2)o1`, the fluorescence artifact activation is reported as 2.9%. For `COc1cccc(C(=O)NC2CC3CCCC(C2)N3CC(=O)Nc2ccc(N(C)C)cc2)c1` (stereo unspecified), the fluorescence artifact activation was 3.62%. `CCOC(=O)C(C(=O)Nc1cccc(C)n1)C1CCCCC1` (stereo unspecified) showed a fluorescence artifact activation of -0.06%. Work on `N#C/C(=C/c1ccc(N2CCOCC2)o1)C(=O)NC1CCCCC1` yielded a fluorescence artifact activation of -0.06%. With `CCN1C(=O)/C(=C/C=C2/CCCN2C)OC1=S` the fluorescence artifact activation was 0.08%. `CC1(C)CC(N2CCCC2)=CC(=[N+]2CCCCC2)C1` gave a fluorescence artifact activation of 2.5%. In the case of `CCc1cc(C(=O)Nc2ccc(OC)nc2)sc1C`, the fluorescence artifact activation is reported as -0.03%. For `Brc1ccc(-c2cnnc(N3CCCC3)n2)cc1`, the fluorescence artifact activation was 66.5% (active). Molecule `CC(C)(C)C(=O)c1sc2nc(-c3cccs3)cc(C(F)(F)F)c2c1N` has a fluorescence artifact activation of 0.13%. In the case of `CCOc1ccc2nc3cc(NCc4ccc(OC)cc4)ccc3c(N)c2c1`, the fluorescence artifact activation is reported as 0.41%. In the case of `O=C(c1ccccc1)c1ccc(O)cc1O`, the fluorescence artifact activation is reported as 24.9% (active). Molecule `O=C(O)C1CCC(CNCc2ccccc2Cl)CC1` (stereo unspecified) has a fluorescence artifact activation of 0.76%. In the case of `Cc1ccc(N2C(=O)[C@@H]3[C@H](C2=O)C2CCCN2[C@@H]3C(=O)c2ccccc2)cc1` (stereo partly specified), the fluorescence artifact activation is reported as 65.3% (active). With `Cc1ccc(-c2ccc(OC(=O)c3ccc(=O)[nH]c3)c(C)c2)cc1` the fluorescence artifact activation was 4.65%. Work on `COc1ccc2c(CC(=O)N[C@@H](Cc3c[nH]c4ccccc34)C(=O)O)cc(=O)oc2c1` yielded a fluorescence artifact activation of 4.51%. With `COc1cc(/C=C2\Oc3cc(O)ccc3C2=O)ccc1O` the fluorescence artifact activation was 0.16%. `Cc1ccc(CNC(=O)CCS(=O)(=O)c2cc3c(cc2C)NC(=O)CO3)cc1` showed a fluorescence artifact activation of 0.29%. Work on `CC1CC(C)(C)NC(=S)N1CCCC(=O)Nc1ccccc1F` (stereo unspecified) yielded a fluorescence artifact activation of 0.07%. Work on `COc1ccccc1/C=[N+](\[O-])C1SC(=S)N(C)C1(C)C` (stereo unspecified) yielded a fluorescence artifact activation of 0.01%. With `CC(=O)c1cccc(NC(=O)Cn2nc(-c3ccccc3Cl)ccc2=O)c1` the fluorescence artifact activation was 0.29%.
